Reference: ChEMBL document CHEMBL2057177, “Analogues of fenarimol are potent inhibitors of Trypanosoma cruzi and are efficacious in a murine model of Chagas disease” (J Med Chem, 2012)
Converted amounts (≈) assume the structure as drawn. The source made the active and inactive calls. The rule behind the calls is not given here.

How the values were obtained:
[1] = Kinetic solubility of the compound at pH 6.5 by nephelometric analysis; assay type: physicochemical; conditions: buffer, read-out: Kinetic_solubility
[2] = Oral bioavailability in Sprague-Dawley rat at 17.6 mg/kg; assay type: ADME, organism-based; conditions: in vivo
Method in brief: (§1)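 Overnight-fasted male Sprague–Dawley rats (272–320 g), n = 2 per route. IV dose given as a 10 min jugular infusion in aqueous solution; oral dose by gavage as aqueous suspension. Arterial blood taken via carotid cannula up to 24 h. Plasma measured by LC-MS after acetonitrile precipitation. Noncompartmental analysis. Blood clearance = plasma clearance divided by in vitro blood/plasma ratio. Bioavailability from mean dose-normalised AUC0–inf, oral versus IV.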

[3] = molecular target: T1, CYP3A4/5 (Homo sapiens, UniProt P08684+P20815); assay: Inhibition of CYP3A4/5 in human liver microsomes; assay type: ADME, Microsome
[4] = Blood Clearance in Sprague-Dawley rat at 5.2 mg/kg, iv; assay type: ADME, organism-based; set-up: dose 5.2 mg/kg, route intravenous; conditions: whole blood; method in brief: as §1
[5] = test system: Trypanosoma cruzi; assay: Antitrypanosomal activity against trypomastigotes of Trypanosoma cruzi Tulahuen expressing the beta- galactosidase gene infected rat L6 cells after 96 hrs; assay type: functional, organism-based; conditions: L6, 96 h
Method in brief: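 Tulahuén trypomastigotes expressing β-galactosidase, maintained by serial passage in L6 cells. L6 cells seeded and left 24 h at 37 °C, 5% CO2, then infected at MOI 3 for 48 h. Compound exposure 96 h, benznidazole control. CPRG with 0.3% Nonidet P-40 added, absorbance at 530 nm after 4−6 h. IC50 taken from % inhibition curve; mean of at least two assays.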

[6] = test system: Trypanosoma cruzi; assay: Antitrypanosomal activity against trypomastigotes of Trypanosoma cruzi Tulahuen infected in Swiss mouse model of chagas disease assessed as level of parasite in blood at 20 mg/kg, po qd for 20 days measured after 30 day; assay type: functional, organism-based; set-up: dose 20 mg/kg
Method in brief: (§2)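 Female Swiss mice infected ip with Tulahuén parasites; oral gavage dosing in HPMC vehicle, daily from day 8 post-infection. Dosing is followed by 10 days without compound. If blood is then parasite-free, mice receive cyclophosphamide ip 50 mg/kg/day, up to three cycles (4 days on, 3 rest). Parasitemia counted in tail-prick blood by hemocytometer.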

[7] = test system: Trypanosoma cruzi; assay: Antitrypanosomal activity against trypomastigotes of Trypanosoma cruzi Tulahuen infected immunosuppressed Swiss mouse assessed as level of parasite in blood at 50 mg/kg, po administered after 2 cycles of immunosuppression qd for 10 days; assay type: functional, organism-based; set-up: dose 50 mg/kg
[8] = Apparent volume of distribution at steady state in Sprague-Dawley rat at 5.2 mg/kg, iv; assay type: ADME, organism-based; set-up: dose 5.2 mg/kg, route intravenous; conditions: in vivo, read-out: Vdss(app); method in brief: as §1
[9] = test system: Trypanosoma cruzi; assay: Antitrypanosomal activity against trypomastigotes of Trypanosoma cruzi Tulahuen infected in Swiss mouse model of chagas disease assessed as decrease in parasite level in blood at 20 mg/kg, po administered 8 day after post infection qd for 20 days; assay type: functional; set-up: scale not given: the % may be the effect or the level left
Method in brief: (§3)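 Female outbred Swiss mice, about 8 weeks old, infected ip with Tulahuén parasites; five mice per group. Daily dosing starts day 8 post-infection. Oral doses given by gavage in HPMC vehicle (0.5% HPMC, 0.4% Tween 80, 0.5% benzyl alcohol); ip doses in PBS with 0.4% Tween 80 and 10% PEG400. Tail-prick blood taken days 8, 9, 12, 14, 16, 19 and 27 post-infection, red cells lysed, and live trypomastigotes counted by hemocytometer. % efficacy = (vehicle mean − treated mean)/vehicle mean × 100. Survival recorded as surviving/infected-and-treated.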

[10] = test system: Trypanosoma cruzi; assay: Antitrypanosomal activity against trypomastigotes of Trypanosoma cruzi Tulahuen infected in Swiss mouse model of chagas disease assessed as decrease in parasite level in blood at 50 mg/kg, po administered 8 day after post infection qd for 10 days measured on day 21; assay type: functional, organism-based; set-up: dose 50 mg/kg
[11] = test system: Trypanosoma cruzi; assay: Antitrypanosomal activity against trypomastigotes of Trypanosoma cruzi Tulahuen infected in Swiss mouse model of chagas disease assessed as decrease in parasite level in blood at 50 mg/kg, po administered 8 day after post infection qd for 10 days; assay type: functional, organism-based; set-up: dose 50 mg/kg
[12] = Elimination half life in Sprague-Dawley rat at 5.2 mg/kg, iv; assay type: ADME, organism-based; set-up: dose 5.2 mg/kg, route intravenous; conditions: in vivo, read-out: beta t1/2 (converted); method in brief: as §1
[13] = test system: Trypanosoma cruzi; assay: Antitrypanosomal activity against trypomastigotes of Trypanosoma cruzi Tulahuen infected immunosuppressed Swiss mouse assessed as level of parasite in blood at 100 mg/kg, po administered 8 day after post infection qd for 20 days measured after 3 cycles of immunosuppression; assay type: functional, organism-based; set-up: dose 100 mg/kg
[14] = test system: Trypanosoma cruzi; assay: Antitrypanosomal activity against trypomastigotes of Trypanosoma cruzi Tulahuen infected immunosuppressed Swiss mouse assessed as level of parasite in blood at 20 mg/kg, po administered 8 day after post infection qd for 20 days measured after 3 cycles of immunosuppression; assay type: functional, organism-based; set-up: dose 20 mg/kg
[15] = test system: Trypanosoma cruzi; assay: Antitrypanosomal activity against trypomastigotes of Trypanosoma cruzi Tulahuen infected in Swiss mouse model of chagas disease assessed as increase of host survival at 100 mg/kg, ip administered 8 days after post infection qd for 5 days; assay type: functional, organism-based; set-up: dose 100 mg/kg; method in brief: as §3
[16] = Plasma concentration in Swiss mouse at 20 mg/kg, po after 8 hrs; assay type: ADME, organism-based; set-up: dose 20 mg/kg, route oral
Method in brief: (§4)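 Nonfasted male Swiss outbred mice (23.8–39.9 g), fed throughout. Dosed by oral gavage as solution or suspension in aqueous vehicle. Plasma assayed by LC-MS against blank-plasma standards after acetonitrile precipitation; LLOQ 0.001–0.015 μM.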

[17] = molecular target: T1, CYP3A4/5; assay: Inhibition of […] in human liver microsomes at 20 uM; assay type: ADME, Microsome
[18] = test system: Trypanosoma cruzi; assay: Antitrypanosomal activity against trypomastigotes of Trypanosoma cruzi Tulahuen infected in Swiss mouse model of chagas disease assessed as decrease in parasite level in blood at 100 mg/kg, ip administered 8 days after post infection qd for 5 days; assay type: functional; set-up: scale not given: the % may be the effect or the level left; conditions: route intraperitoneal; method in brief: as §3
[19] = Plasma concentration in Swiss mouse at 20 mg/kg, po after 1 hr; assay type: ADME, organism-based; set-up: dose 20 mg/kg, route oral; method in brief: as §4
[20] = test system: Trypanosoma cruzi; assay: Antitrypanosomal activity against trypomastigotes of Trypanosoma cruzi Tulahuen infected in Swiss mouse model of chagas disease assessed as decrease in parasite level in blood at 50 mg/kg, po administered 8 days after post infection qd for 5 days; assay type: functional; set-up: scale not given: the % may be the effect or the level left; method in brief: as §3
[21] = test system: Trypanosoma cruzi; assay: Antitrypanosomal activity against trypomastigotes of Trypanosoma cruzi Tulahuen infected in Swiss mouse model of chagas disease assessed as decrease in parasite level in blood at 2 mg/kg, po administered 8 days after post infection qd for 5 days; set-up: scale not given: the % may be the effect or the level left
[22] = test system: Trypanosoma cruzi; assay: Antitrypanosomal activity against trypomastigotes of Trypanosoma cruzi Tulahuen infected in Swiss mouse model of chagas disease assessed as increase of host survival at 10 mg/kg, po administered 8 days after post infection qd for 5 days; assay type: functional, organism-based; set-up: dose 10 mg/kg; method in brief: as §3
[23] = test system: Trypanosoma cruzi; assay: Antitrypanosomal activity against trypomastigotes of Trypanosoma cruzi Tulahuen infected in Swiss mouse model of chagas disease assessed as decrease in parasite level in blood at 10 mg/kg, ip administered 8 days after post infection qd for 5 days; assay type: functional; set-up: scale not given: the % may be the effect or the level left; conditions: route intraperitoneal; method in brief: as §3
[24] = Plasma concentration in Swiss mouse at 50 mg/kg, po after 24 hrs; assay type: ADME, organism-based; set-up: dose 50 mg/kg, route oral; method in brief: as §4
[25] = Plasma concentration in Swiss mouse at 50 mg/kg, po after 8 hrs; assay type: ADME, organism-based; set-up: dose 50 mg/kg, route oral; method in brief: as §4
[26] = Plasma concentration in Swiss mouse at 50 mg/kg, po after 1 hr; assay type: ADME, organism-based; set-up: dose 50 mg/kg, route oral; method in brief: as §4
[27] = test system: Trypanosoma cruzi; assay: Antitrypanosomal activity against trypomastigotes of Trypanosoma cruzi Tulahuen infected immunosuppressed Swiss mouse assessed as level of parasite in blood at 20 mg/kg, po administered after 2 cycles of immunosuppression qd for 10 days; assay type: functional, organism-based; set-up: dose 20 mg/kg; method in brief: as §2
[28] = test system: Trypanosoma cruzi; assay: Antitrypanosomal activity against trypomastigotes of Trypanosoma cruzi Tulahuen infected in Swiss mouse model of chagas disease assessed as increase of host survival at 2 mg/kg, po administered 8 days after post infection qd for 5 days; assay type: functional, organism-based; set-up: dose 2 mg/kg; method in brief: as §3

Question: Which solubility kinetic [1] does the source give for `N#Cc1ccc(C(O)(c2ccc(C(F)(F)F)cc2)c2cccnc2)cc1` (racemic) here?
Answer: 6.3 µg/mL (≈ 17.8 µM)

Question: What about the bioavailability [2] of the same compound?
Answer: 68.1%

Question: What about the IC50 [3] of the same compound?
Answer: 7600 nM

Question: And the clearance [4]?
Answer: 24.4 mL/min/kg

Question: And the IC50 [5]?
Answer: 12 nM

Question: And the Activity [6]?
Answer: Active

Question: What about the Activity [7] of the same compound?
Answer: inactive

Question: What about the Vd [8] of the same compound?
Answer: 5.7 L/kg

Question: And the Activity [9]?
Answer: >99%

Question: What about the Activity [10] of the same compound?
Answer: Active

Question: And the Activity [11]?
Answer: Active

Question: What about the half-life [12] of the same compound?
Answer: 5.1 h

Question: What about the Activity [13] of the same compound?
Answer: Active

Question: What about the Activity [14] of the same compound?
Answer: Active

Question: Which results are given for `OC(c1ccc(Cl)cc1)(c1cncnc1)c1ccccc1Cl` (stereo not given) [FENARIMOL]?
Answer: Activity [15]: Active; concentration at 8 h [16]: 0.08 µM; IC50 [5]: 350 nM; inhibition at 20 µM [17]: 66%; Activity [18]: 80%; concentration at 1 h [19]: 2.1 µM

Question: What does the source list for `CC[C@@H]([C@H](C)O)n1ncn(-c2ccc(N3CCN(c4ccc(OC[C@@H]5CO[C@@](Cn6cncn6)(c6ccc(F)cc6F)C5)cc4)CC3)cc2)c1=O` [POSACONAZOLE]?
Answer: Activity [20]: 100%; solubility kinetic [1]: 3.1 µg/mL (≈ 4.42 µM); Activity [21]: 100%; concentration at 8 h [16]: 13.6 µM; Activity [22]: Active; Activity [23]: 100%; Activity [6]: Active; concentration at 24 h [24]: 3.8 µM; inhibition at 20 µM [17]: 98%; Activity [9]: >99%; concentration at 8 h [25]: 11.1 µM; concentration at 1 h [19]: 6.3 µM; concentration at 1 h [26]: 6.4 µM; Activity [27]: inactive; Activity [28]: Active
